Series [1] deals with T1, Aldo-keto reductase family 1 member B1 (Homo sapiens, UniProt P15121). The series is described as follows: In vitro inhibition of human placental aldose reductase. An outline of the steps: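 Human placental aldose reductase, partly purified (placentae homogenized in 0.1 M K phosphate pH 7.0 with 5 mM 2-mercaptoethanol, spun 33000g, peak fractions pooled). Assay in 50 mM K phosphate pH 7.1 with 0.4 M ammonium sulfate, 0.067 mM NADPH, 1.0 mM DL-glyceraldehyde; enzyme set to 4 milliunits; NADPH oxidation at 340 nm, 25 °C, 10 min. IC50 by log linear regression.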

Series [2] has as its target T1, Aldo-keto reductase family 1 member B1. The series is described as follows: Inhibitory activity measured in vitro against human placental aldose reductase at a concentration of 10e-5 M.
Series [3] has as its target T2, Aldo-keto reductase family 1 member A1 (Sus scrofa, UniProt P50578).
T2 sequence (P50578 whole entry): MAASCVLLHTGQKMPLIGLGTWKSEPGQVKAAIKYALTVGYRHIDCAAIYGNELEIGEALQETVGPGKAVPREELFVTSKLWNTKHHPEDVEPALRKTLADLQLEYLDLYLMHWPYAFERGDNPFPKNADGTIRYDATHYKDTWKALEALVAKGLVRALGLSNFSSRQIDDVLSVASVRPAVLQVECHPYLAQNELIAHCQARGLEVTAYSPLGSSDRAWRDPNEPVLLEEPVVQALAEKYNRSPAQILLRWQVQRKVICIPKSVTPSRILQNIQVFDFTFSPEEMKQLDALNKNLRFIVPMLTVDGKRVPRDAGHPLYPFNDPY
Description: (§1) Selectivity ratio measured as the IC50 ratio of aldehyde/aldose reductase values.

For series [4], the target named is T3, Aldo-keto reductase family 1 member B1 (Rattus norvegicus, UniProt P07943). The series is described as follows: (§2) Inhibitory activity measured against rat lens aldose reductase using 3-pyridinecarboxaldehyde as substrate.
Series [5] in a line: Inhibitory activity measured against pig kidney aldehyde reductase using 3-pyridinecarboxaldehyde as substrate. An outline of the steps: (§3)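 Purified rat lens aldose reductase and homogeneous pig kidney aldehyde reductase, assayed in 50 mM K phosphate pH 7.0 with 0.1 mM NADPH and 5 mM 3-pyridinecarboxaldehyde; substrate-started, NADPH loss at 340 nm over 12 min, 25 °C. IC50 by log linear regression; selectivity = aldehyde IC50 / aldose IC50.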

Series [6] is described as follows: Physicochemical property was determined; b=could not be measured. It counts as ADME.
The species entered for series [7] is Rattus norvegicus. Description: Percent inhibition of sorbitol accumulation in rat lens was measured. It counts as functional, Lens of camera-type eye. The essentials: (§4)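 Streptozotocin 85 mg/kg i.v. at 0 h to induce diabetes in rats; compound 100 mg/kg orally at 4, 7 and 24 h; killed at 27 h. Sorbitol in sciatic nerve or lens compared with untreated diabetic rats, n = 6 per group; Student's t test.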

For series [8], the species on record is Rattus norvegicus. Description: Percent inhibition of sorbitol accumulation in rat sciatic nerve was measured. In kind it is functional. An outline of the steps:
as §4

A short description of series [9]: as §2. An outline of the steps:
as §3

The target in series [10] is T3, Aldo-keto reductase family 1 member B1. The series is described as follows: Inhibition of rat lens aldose reductase was measured.
Series [11] has as its target T4, Aldo-keto reductase family 1 member A1 (Sus scrofa) (UniProt P50578).
T4 sequence (whole entry): T2 sequence (P50578 whole entry)
The series is described as follows: Inhibitory activity measured against pig kidney aldehyde reductase using 3-pyridinecarboxaldehyde as substrate at 2e-4. Conditions: concentration not given here. The essentials: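 Pig kidney aldehyde reductase, purified to homogeneity, was tested at 2 × 10^-4 M inhibitor in 50 mM potassium phosphate pH 7.0 with 0.1 mM NADPH and 5 mM 3-pyridinecarboxaldehyde. The reaction was started with substrate, and NADPH loss was read at 340 nm for 12 min at 25 °C. The value is percent inhibition.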

A short description of series [12]: as §1. An outline of the steps: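 Ratio of the pig kidney aldehyde reductase IC50 to the rat lens aldose reductase IC50. Both purified enzymes were assayed in 50 mM potassium phosphate pH 7.0 with 0.1 mM NADPH and 5 mM 3-pyridinecarboxaldehyde, started with substrate, reading NADPH loss at 340 nm for 12 min at 25 °C. IC50s came from log-linear regression.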
A short description of series [13]: Physicochemical property was determined. It counts as ADME.

Several values for one entry are separate records, joined by “and”; a condition that tells them apart may be missing. Equal entries are not always repeated.

The compound `CCOC(=O)C1=C(O)C(=O)N(Cc2ccco2)C1` yielded an IC50 in series [1] of 3300 nM.

The compound `CC(C)(C)OC(=O)C1=C(O)C(=O)N(Cc2ccccc2)C1` had an inhibition in series [2] of 27%.

As for `CC(/C=C1\SC(=S)N(CC(=O)O)C1=O)=C\c1ccccc1`, in series [3], the IC50 was 1500 nM.

The compound `CCOC(=O)C1=C(O)C(=O)N(Cc2ccc(Cl)cc2)C1` gave an IC50 in series [1] of 310 nM.

In series [2], `CCOC(=O)C1=C(O)C(=O)N(C2CCCCC2)C1` registered an inhibition of 22%.

On to `O=C(O)Cc1nn(Cc2ccc(Br)cc2F)c(=O)c2ccccc12` [PONALRESTAT], for which the values for the IC50 in series [4] and in series [3] were 28 nM and 2000 nM, respectively. In addition, the Selectivity ratio in series [5] is 71.4.

For the compound `COC(=O)C1=C(O)C(=O)N(Cc2ccccc2)C1`, the IC50 in series [1] amounted to 2600 nM.

In [2], `CCOC(=O)C1=C(O)C(=O)N(c2cccc3ccccc23)C1` came in with an inhibition of 36%.

The compound `CCOC(=O)C1=C(O)C(=O)N(Cc2ccc(Cl)c(Cl)c2)C1` came in with an IC50 in series [1] of 240 nM.

For the compound `O=C1CCN(Cc2ccccc2)C1=O`, the pKa entry in series [6] is reported as “Could not be measured”.

Take `CCOC(=O)C1=C(O)C(=O)N(CC2CCCCC2)C1`: the inhibition in [2] was 64%.

`COc1ccc2c(C(=S)N(C)CC(=O)O)cccc2c1C(F)(F)F` [TOLRESTAT] displayed an IC50 in [4] of 29 nM.

`CCOC(=O)C1=C(O)C(=O)N(Cc2ccc(Br)cc2)C1` returned an IC50 in series [1] of 500 nM.

With `O=C1NC(=O)C2(N1)c1ccccc1-c1ccc(F)cc12` (configuration not stated) [ALCONIL], the IC50 in series [4] came out at 300 nM; in series [3] it was 27 nM. Besides, in [5], the Selectivity ratio stood at 0.1.

In the case of `CCCOC(=O)C1=C(O)C(=O)N(Cc2ccccc2)C1`, in series [1], the IC50 was determined as 1900 nM.

`CC(C)(C)OC(=O)C1=C(O)C(=O)N(Cc2cccs2)C1` registered an inhibition in [2] of 9%. Moreover, the Inhibition stood at 36% in the series filed under Rattus norvegicus [7] and 37% in the series listed under Rattus norvegicus [8].

The compound `CCOC(=O)C1=C(O)C(=O)N(Cc2ccc(OC)cc2)C1` returned an IC50 in series [1] of 410 nM.

Turning to `CCOC(=O)C1=C(O)C(=O)N(Cc2ccncc2)C1`, in series [9], the Selectivity ratio is above 1800. The IC50 in series [10] was determined as 110 nM; in series [1], 200 nM. The same compound came in with an inhibition in series [11] of 9%. The same compound returned an Inhibition in the series filed under Rattus norvegicus [8] of 28%.

In [2], `CCOC(=O)C1=C(O)C(=O)N(c2ccccc2)C1` came in with an inhibition of 28%.

In series [1], `CCOC(=O)C1=C(O)C(=O)N([C@@H](C)c2ccccc2)C1` registered an IC50 of 1200 nM.

Compound `CCOC(=O)C1=C(O)C(=O)N(Cc2cccs2)C1` registered an IC50 in series [1] of 380 nM.

Compound `CCOC(=O)C1=C(O)C(=O)N(C2c3ccccc3-c3ccccc32)C1` had an IC50 in series [1] of 300 nM.

For `CCOC(=O)C1=C(O)C(=O)N([C@H](C)c2ccccc2)C1`, the IC50 in [1] was 840 nM.

`CCOC(=O)C1=C(O)C(=O)N(Cc2ccccn2)C1` came in with an IC50 in series [1] of 440 nM.

As for `CCCC(CCC)C(=O)O` [VALPROATE SODIUM], the IC50 came to 380000 nM in series [4] and 89000 nM in series [3]. The Selectivity ratio in series [5] was found to be 0.2.

Turning to `CCOC(=O)C1=C(O)C(=O)N(CCc2ccccc2)C1`, the IC50 in series [1] is 2500 nM.

`CCOC(=O)C1C(=O)C(=O)NC12CCOc1ccc(F)cc12` (configuration not stated) had an IC50 in series [4] of 910 nM. In series [12], the Selectivity ratio was above 200. The same compound registered an inhibition in series [11] of 11%.

`CC1CN(Cc2ccccc2)C(=O)C1=O` (configuration not stated) registered a pKa in [13] of 10.6.

`CCOC(=O)C1=C(O)C(=O)N(Cc2cccc3ccccc23)C1` showed an IC50 in series [1] of 2300 nM.

In series [13], `CSC1CN(Cc2ccccc2)C(=O)C1=O` (configuration not stated) registered a pKa of 7.3.

With `CS(=O)(=O)C1CN(Cc2ccccc2)C(=O)C1=O` (configuration not stated), in series [13], the pKa worked out at 5.1.

In the case of `CCOC(=O)C1=C(O)C(=O)N(Cc2ccccc2Cl)C1`, in series [1], half-maximal inhibition (IC50) required 2300 nM.

For the compound `CCOC(=O)C1=C(O)C(=O)N(Cc2ccccc2)C1`, the IC50 in series [1] is 260 nM. Also, in series [11], the inhibition worked out at 2%. Moreover, the Inhibition in the series listed under Rattus norvegicus [8] is 51% and 42%.

For the compound `CC1(S(=O)(=O)O)CC(=O)c2ccccc2C1=O` (configuration not stated) [MENADIONE SULFUROUS ACID], the IC50 in [4] came to 82000 nM; in series [3] it was 490000 nM. The Selectivity ratio in series [5] was 6.

By IC50 is commonly meant the concentration needed to halve the response being measured. By inhibition is commonly meant the drop in the measured response relative to a control, in per cent. Read a low inhibition as little suppression. By pKa is commonly meant the pH at which an ionisable group is half protonated. A high value points to a weaker acid or stronger base. As usually defined, the Inhibition is the share of the control response that was lost under treatment.

Source of the values: ChEMBL document CHEMBL1125615, “A highly specific aldose reductase inhibitor, ethyl 1-benzyl-3-hydroxy-2(5H)-oxopyrrole-4-carboxylate, and its congeners” (J Med Chem, 1991).
